# Measurements from ChEMBL document CHEMBL1148008, “Antimicrobial and cytotoxic activity of agelasine and agelasimine analogs” (Bioorg Med Chem, 2007).
# Test system: Mycobacterium tuberculosis
# Assay: Antimicrobial activity against Mycobacterium tuberculosis at 6.25 ug/mL after 20 hrs by broth microdilution method
# Format: functional
# Conditions: not given
row,Structure (SMILES),inhibition at 6.25 µg/mL [%]
1,Cn1c[n+](Cc2ccccc2)c2c(N)ncnc21.[Cl-],0
2,CC(C)=CCC/C(C)=C/CC/C(C)=C/CC/C(C)=C/C[n+]1cn(C)c2nc[nH]/c(=N\OCc3ccccc3)c21,99
3,CC(C)=CCC/C(C)=C/CC/C(C)=C/CC/C(C)=C/Cn1cnc2c1c(=N)ncn2C,84
4,CO/N=c1\[nH]cnc2c1[n+](C/C=C(\C)CC/C=C(\C)CCC=C(C)C)cn2C,99
5,CC(C)=CCC/C(C)=C/CC/C(C)=C/CC/C(C)=C/Cn1cnc2c1C(=N)N(C)CN2C,99
6,CC(C)=CCC/C(C)=C/CC/C(C)=C/CC/C(C)=C/C[n+]1cn(C)c2nc[nH]/c(=N\OC(C)(C)C)c21,100

# Test system: Mycobacterium tuberculosis
# Assay: Antimicrobial activity against Mycobacterium tuberculosis after 20 hrs by broth microdilution method
# Format: functional
# Conditions: not given
row,Structure (SMILES),MIC [µg/mL]
1,CC(C)=CCC/C(C)=C/CC/C(C)=C/CC/C(C)=C/C[n+]1cn(C)c2nc[nH]/c(=N\OCc3ccccc3)c21,3.13
2,CO/N=c1\[nH]cnc2c1[n+](C/C=C(\C)CC/C=C(\C)CCC=C(C)C)cn2C,3.13
3,CC(C)=CCC/C(C)=C/CC/C(C)=C/CC/C(C)=C/Cn1cnc2c1C(=N)N(C)CN2C,3.13
4,CC(C)=CCC/C(C)=C/CC/C(C)=C/CC/C(C)=C/C[n+]1cn(C)c2nc[nH]/c(=N\OC(C)(C)C)c21,3.13

# Test system: Staphylococcus aureus
# Assay: Antibacterial activity against Staphylococcus aureus ATCC 25923 after 20 hrs by broth microdilution method
# Format: functional
# Conditions: ATCC 25923, 20 h
# Outline: (§1)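 Strains grown 24 h at 35 °C on tryptone-soya agar. Colonies suspended in saline to 0.5 McFarland, then diluted 1:10 in Mueller-Hinton broth (~10⁷ CFU/mL). Inoculum added to twofold dilutions in broth (final 0.125–32 µg/mL) in triplicate. Incubated aerobically at 35 °C for 20 h. MIC is the lowest concentration giving complete growth inhibition. Repeated at least once; gentamycin/streptomycin served as QC.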
row,Structure (SMILES),MIC [µg/mL]
1,Cn1c[n+](Cc2ccccc2)c2c(N)ncnc21.[Cl-],> 32
2,CC(C)=CCC/C(C)=C/CC/C(C)=C/CC/C(C)=C/C[n+]1cn(C)c2nc[nH]/c(=N\OCc3ccccc3)c21,6
3,CC(C)=CCC/C(C)=C/CC/C(C)=C/CC/C(C)=C/Cn1cnc2c1c(=N)ncn2C,4
4,CO/N=c1\[nH]cnc2c1[n+](C/C=C(\C)CC/C=C(\C)CCC=C(C)C)cn2C,8
5,CC(C)=CCC/C(C)=C/CC/C(C)=C/CC/C(C)=C/Cn1cnc2c1C(=N)N(C)CN2C,16
6,CC(C)=CCC/C(C)=C/CC/C(C)=C/CC/C(C)=C/C[n+]1cn(C)c2nc[nH]/c(=N\OC(C)(C)C)c21,24

# Test system: Escherichia coli
# Assay: Antibacterial activity against Escherichia coli ATCC 25922 after 20 hrs by broth microdilution method
# Format: functional
# Conditions: ATCC 25922, 20 h
# Outline: as §1
row,Structure (SMILES),MIC [µg/mL]
1,Cn1c[n+](Cc2ccccc2)c2c(N)ncnc21.[Cl-],> 32
2,CC(C)=CCC/C(C)=C/CC/C(C)=C/CC/C(C)=C/C[n+]1cn(C)c2nc[nH]/c(=N\OCc3ccccc3)c21,> 32
3,CC(C)=CCC/C(C)=C/CC/C(C)=C/CC/C(C)=C/Cn1cnc2c1c(=N)ncn2C,8
4,CO/N=c1\[nH]cnc2c1[n+](C/C=C(\C)CC/C=C(\C)CCC=C(C)C)cn2C,16
5,CC(C)=CCC/C(C)=C/CC/C(C)=C/CC/C(C)=C/Cn1cnc2c1C(=N)N(C)CN2C,> 32
6,CC(C)=CCC/C(C)=C/CC/C(C)=C/CC/C(C)=C/C[n+]1cn(C)c2nc[nH]/c(=N\OC(C)(C)C)c21,> 32

# Test system: Bacteroides fragilis
# Assay: Antibacterial activity against Bacteroides fragilis after 20 hrs by broth microdilution method
# Format: functional
# Conditions: not given
row,Structure (SMILES),MIC [µg/mL]
1,Cn1c[n+](Cc2ccccc2)c2c(N)ncnc21.[Cl-],> 32
2,CC(C)=CCC/C(C)=C/CC/C(C)=C/CC/C(C)=C/C[n+]1cn(C)c2nc[nH]/c(=N\OCc3ccccc3)c21,8
3,CO/N=c1\[nH]cnc2c1[n+](C/C=C(\C)CC/C=C(\C)CCC=C(C)C)cn2C,16

# Test system: Bacteroides thetaiotaomicron
# Assay: Antibacterial activity against Bacteroides thetaiotaomicron after 20 hrs by broth microdilution method
# Format: functional
# Conditions: not given
row,Structure (SMILES),MIC [µg/mL]
1,Cn1c[n+](Cc2ccccc2)c2c(N)ncnc21.[Cl-],> 32
2,CC(C)=CCC/C(C)=C/CC/C(C)=C/CC/C(C)=C/C[n+]1cn(C)c2nc[nH]/c(=N\OCc3ccccc3)c21,16
3,CO/N=c1\[nH]cnc2c1[n+](C/C=C(\C)CC/C=C(\C)CCC=C(C)C)cn2C,16

# Test system: U-937/GTB
# Assay: Cytotoxicity against U937 GTB cells
# Format: functional, cell-based
# Conditions: Homo sapiens
# Outline: (§2)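 Fluorometric microculture cytotoxicity assay (FMCA) read-out; IC50 values reported.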
row,Structure (SMILES),IC50 [µM]
1,Cn1c[n+](Cc2ccccc2)c2c(N)ncnc21.[Cl-],> 80
2,CC(C)=CCC/C(C)=C/CC/C(C)=C/CC/C(C)=C/C[n+]1cn(C)c2nc[nH]/c(=N\OCc3ccccc3)c21,6.79
3,CC(C)=CCC/C(C)=C/CC/C(C)=C/CC/C(C)=C/Cn1cnc2c1c(=N)ncn2C,6.4
4,CO/N=c1\[nH]cnc2c1[n+](C/C=C(\C)CC/C=C(\C)CCC=C(C)C)cn2C,1.32
5,CC(C)=CCC/C(C)=C/CC/C(C)=C/CC/C(C)=C/Cn1cnc2c1C(=N)N(C)CN2C,3.36
6,CC(C)=CCC/C(C)=C/CC/C(C)=C/CC/C(C)=C/C[n+]1cn(C)c2nc[nH]/c(=N\OC(C)(C)C)c21,4.87

# Test system: not listed separately
# Assay: Cytotoxicity against RPMI 8226/s cells
# Format: functional, cell-based
# Conditions: Homo sapiens, RPMI8226/S
# Outline: as §2
row,Structure (SMILES),IC50 [µM]
1,Cn1c[n+](Cc2ccccc2)c2c(N)ncnc21.[Cl-],> 80
2,CC(C)=CCC/C(C)=C/CC/C(C)=C/CC/C(C)=C/C[n+]1cn(C)c2nc[nH]/c(=N\OCc3ccccc3)c21,8.24
3,CC(C)=CCC/C(C)=C/CC/C(C)=C/CC/C(C)=C/Cn1cnc2c1c(=N)ncn2C,6.78
4,CO/N=c1\[nH]cnc2c1[n+](C/C=C(\C)CC/C=C(\C)CCC=C(C)C)cn2C,1.24
5,CC(C)=CCC/C(C)=C/CC/C(C)=C/CC/C(C)=C/Cn1cnc2c1C(=N)N(C)CN2C,2.51
6,CC(C)=CCC/C(C)=C/CC/C(C)=C/CC/C(C)=C/C[n+]1cn(C)c2nc[nH]/c(=N\OC(C)(C)C)c21,2.09

# Test system: not listed separately
# Assay: Cytotoxicity against CEM/s cells
# Format: functional, cell-based
# Conditions: Homo sapiens
# Outline: as §2
row,Structure (SMILES),IC50 [µM]
1,Cn1c[n+](Cc2ccccc2)c2c(N)ncnc21.[Cl-],> 80
2,CC(C)=CCC/C(C)=C/CC/C(C)=C/CC/C(C)=C/C[n+]1cn(C)c2nc[nH]/c(=N\OCc3ccccc3)c21,14
3,CC(C)=CCC/C(C)=C/CC/C(C)=C/CC/C(C)=C/Cn1cnc2c1c(=N)ncn2C,7.77
4,CO/N=c1\[nH]cnc2c1[n+](C/C=C(\C)CC/C=C(\C)CCC=C(C)C)cn2C,1.16
5,CC(C)=CCC/C(C)=C/CC/C(C)=C/CC/C(C)=C/Cn1cnc2c1C(=N)N(C)CN2C,3.15
6,CC(C)=CCC/C(C)=C/CC/C(C)=C/CC/C(C)=C/C[n+]1cn(C)c2nc[nH]/c(=N\OC(C)(C)C)c21,3.86

# Test system: ACHN
# Assay: Cytotoxicity against ACHN cells
# Format: functional, cell-based
# Conditions: Homo sapiens
# Outline: as §2
row,Structure (SMILES),IC50 [µM]
1,Cn1c[n+](Cc2ccccc2)c2c(N)ncnc21.[Cl-],> 80
2,CC(C)=CCC/C(C)=C/CC/C(C)=C/CC/C(C)=C/C[n+]1cn(C)c2nc[nH]/c(=N\OCc3ccccc3)c21,20.9
3,CC(C)=CCC/C(C)=C/CC/C(C)=C/CC/C(C)=C/Cn1cnc2c1c(=N)ncn2C,12.3
4,CO/N=c1\[nH]cnc2c1[n+](C/C=C(\C)CC/C=C(\C)CCC=C(C)C)cn2C,40.4
5,CC(C)=CCC/C(C)=C/CC/C(C)=C/CC/C(C)=C/Cn1cnc2c1C(=N)N(C)CN2C,5.16
6,CC(C)=CCC/C(C)=C/CC/C(C)=C/CC/C(C)=C/C[n+]1cn(C)c2nc[nH]/c(=N\OC(C)(C)C)c21,8.4

# Test system: Pichia kudriavzevii
# Assay: Antifungal activity against Candida krusei ATCC 6258
# Format: functional
# Conditions: not given
row,Structure (SMILES),MIC [µg/mL]
1,CC(C)=CCC/C(C)=C/CC/C(C)=C/CC/C(C)=C/C[n+]1cn(C)c2nc[nH]/c(=N\OCc3ccccc3)c21,1
2,CC(C)=CCC/C(C)=C/CC/C(C)=C/CC/C(C)=C/Cn1cnc2c1c(=N)ncn2C,2
3,CO/N=c1\[nH]cnc2c1[n+](C/C=C(\C)CC/C=C(\C)CCC=C(C)C)cn2C,8
4,CC(C)=CCC/C(C)=C/CC/C(C)=C/CC/C(C)=C/Cn1cnc2c1C(=N)N(C)CN2C,16
5,CC(C)=CCC/C(C)=C/CC/C(C)=C/CC/C(C)=C/C[n+]1cn(C)c2nc[nH]/c(=N\OC(C)(C)C)c21,2
